FXN GAA850 act: FXN promoter activators, primary screen, cell-based, luciferase luminescence, HEK293 lucGAA850. activation, % at 6 µM. 0.56% of 360,000 active. HEK293 lucGAA850 FXN promoter luciferase reporter, 24 h; percent of 10 µM SAHA response;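 active means activation above the average of all compounds screened plus 3 SD, cutoff fixed separately per campaign, cut at about 7.5% in these data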;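 further: 0% = DMSO wells and 100% = 10 µM SAHA wells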
SENP1 FRET inh: human SENP1 catalytic domain inhibitors, primary screen, biochemical, FRET, uHTS; Sentrin-specific protease 1 (Homo sapiens), Q9P0U3; recombinant SENP1 catalytic domain, CyPet-SUMO1-YPet FRET cleavage; inhibition, % at 10 µM; 0.21% of 360,000 active;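 active means inhibition at least 30% at 10 µM, raw YFP signal under a set limit, fluorescence ratio 0.5 to 1.5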;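 further: 0% = enzyme with DMSO and 100% = no enzyme wells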
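Material – human SENP1 catalytic domain · Input – SENP1 enzyme, 20 pM final · Compound dosing – single concentration of 10 µM compound, 0.5% DMSO final · Timing – enzyme reaction for 50 min at room temperature, dark · Measured by – FRET fluorescence in CFP and YFP emission channels · Control set – no-enzyme wells low, DMSO-plus-enzyme wells high control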
Fh CTSL1 inh: Fasciola hepatica cathepsin L1 inhibitors, primary screen, counter-screen for PFM18AAP inhibitor project, biochemical, QFRET, fluorogenic peptide substrate; recombinant F. hepatica cathepsin L1, Z-Leu-Arg-MCA fluorescence; inhibition, % at 5.96 µM; 0.49% of 300,000 active; AID 1906, 2009;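 active means inhibition above the mean of all tested compounds plus 3 SD, set per screening campaign, cut at about 17% in these data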;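 further: 0% = plate median of test compound wells and 100% = 1 µM Z-Phe-Ala-diazomethylketone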
M18AAP inhibitor: PfM18AAP inhibitors, malaria aminopeptidase, primary screen, biochemical, QFRET, recombinant enzyme | 1.2% of 290,000 active | inhibition, % at 7.35 µM | H-Glu-NHMec fluorogenic cleavage;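 active means inhibition above the campaign mean inhibition over all tested compounds plus 3 SD, cut at about 28% in these data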;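 further: 0% = plate median of test compound wells and 100% = 2 mM ZnCl2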
AHR act: AHR activators, primary screen, cell-based, luminescence, luciferase reporter, human; activation, % at 5 µM; 2.5% of 320,000 active; Aryl hydrocarbon receptor (Homo sapiens), P35869; AHR-responsive luciferase reporter cells; in the data active means activation above about 47%;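 further: 0% = vehicle wells and 100% = reference agonist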
HDAC3 inhib: HDAC3 deacetylase inhibitors, primary screen, biochemical, fluorescence, cell-free homogeneous; 0.15% of 320,000 active; Histone deacetylase 3 (Homo sapiens), O15379; inhibition, % at 8.3 µM; recombinant HDAC3, fluorogenic peptide/trypsin coupled; in the data active means inhibition above about 26%, passing the limit was not always enough
Target sequence (O15379 whole entry, looked up): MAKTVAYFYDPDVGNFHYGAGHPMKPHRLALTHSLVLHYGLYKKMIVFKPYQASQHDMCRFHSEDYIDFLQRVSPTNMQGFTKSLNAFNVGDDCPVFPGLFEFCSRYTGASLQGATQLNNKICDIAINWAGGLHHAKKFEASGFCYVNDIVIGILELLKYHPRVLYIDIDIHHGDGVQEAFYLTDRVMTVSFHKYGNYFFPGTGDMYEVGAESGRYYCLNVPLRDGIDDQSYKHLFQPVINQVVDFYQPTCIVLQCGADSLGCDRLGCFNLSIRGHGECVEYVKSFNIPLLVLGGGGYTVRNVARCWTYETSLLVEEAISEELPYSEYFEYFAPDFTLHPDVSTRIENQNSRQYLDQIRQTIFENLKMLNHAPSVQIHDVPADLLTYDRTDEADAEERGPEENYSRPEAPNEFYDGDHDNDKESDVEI
* hit, by the source's call; . = not tested or not shown. A selection: hits, their analogues and other compounds. The true share with any hit is near 4.2%.

SMILES | FXN GAA850 act | SENP1 FRET inh | Fh CTSL1 inh | M18AAP inhibitor | AHR act | HDAC3 inhib
CCOC(=O)N1CCC(N2CCCC(CO)(Cc3cccc(Cl)c3)C2)CC1 (centres undefined) | -2 | -121 | 0 | 4 | -1 | 8
CCn1c(C)cc(/C=C2\NC(=O)N(CC(=O)Nc3ccc(F)cc3)C2=O)c1C | -1 | -8 | 2 | 4 | 24 | 10
O=C(O)C1CSC(c2coc3ccccc3c2=O)N1 (centres undefined) | 1 | -17 | 3 | 29* | 13 | -18
O=C(Oc1ccc(C(=S)N2CCOCC2)cc1Br)c1ccccc1F | -1 | -1 | -2 | 6 | 0 | 4
O=C(Nc1ccc(F)cc1)C1CCCN(c2cnccn2)C1 (centres undefined) | 2 | 1 | 10 | 0 | 9 | .
CC(=O)c1cccc(-c2ccnc3c2CC(C(=O)NCc2ccco2)O3)c1 (centres undefined) | 0 | 0 | . | . | . | .
O=[N+]([O-])c1ccc(-n2nnnc2-c2ccccc2)c([N+](=O)[O-])c1 | -7 | 1 | 20* | 1 | 3 | -1
Cn1c(=O)c(/C=C/c2ccc(F)cc2)nc2ccccc21 | 5 | -35 | . | -4 | . | .
COc1cc2sc(NC(=O)c3ccco3)nc2cc1Cl | 4 | -1 | -2 | -8 | 49* | -2
COc1c(O)ccc(/C=C(\C#N)c2nc3ccccc3[nH]2)c1[N+](=O)[O-] | 5 | -34 | 4 | 0 | 50* | 10
COC(=O)c1ccc(Cn2c(C)c(C(=O)NCc3ccc(Cl)c(Cl)c3)sc2=O)o1 | 0 | -4 | . | . | . | .
Cc1cc(C)cc(NC(=O)Nc2cccc(S(N)(=O)=O)c2)c1 | 2 | 1 | -2 | 5 | 58* | 5
CCOc1cc2[nH]c(=S)n(Cc3ccc(C)o3)c(=O)c2cc1OCC | -2 | 2 | 5 | -13 | 65* | -5
Cc1cc(F)ccc1-c1cc(C(=O)NCc2ccco2)[nH]n1 | 3 | 1 | . | . | . | .
COc1ccccc1/C=C/C(=O)NC(=S)NC(C)C | 0 | 1 | 8 | -13 | 68* | -2
CCOC(=O)C1(C)CCCN1C(=O)c1cncc(Br)c1 (centres undefined) | 0 | 3 | . | . | . | .
Fc1ccccc1-c1n[nH]c(=S)n1CC1CCCO1 (centres undefined) | 0 | -1 | 1 | 32* | -2 | -5
CCC1=NN2C(=N)/C(=C\c3ccc(SCc4ccco4)o3)C(=O)N=C2S1 | -2 | -19 | 2 | 30* | 24 | 6
COc1cccc(/C=C2\CCCCC2=O)c1 | 4 | 3 | 0 | 2 | 0 | 0
CN(C)c1ccnc2sc(C(=O)c3ccc(Br)cc3)c(N)c12 | 2 | -25 | -1 | -7 | -7 | 6
O=C1c2ccc(-c3ccc4c(c3)C(=O)N(CCCO)C4=O)cc2C(=O)N1CCCO | -2 | 0 | 1 | 2 | 2 | -17
C/C(=N\NC(=O)c1ccc(N2CCCC2=O)cc1)c1ccccc1 | -1 | -3 | -3 | -2 | 0 | 8
O=C(NNC(=O)c1cccs1)c1ccco1 | 1 | 1 | -9 | 0 | 5 | -1
CCOc1ccc(NC(=O)Nc2cccnc2)cc1 | 4 | 2 | -4 | -1 | 61* | 0
CCSC1=N/C(=C\c2ccc3c(c2)OCO3)C(=O)S1 | -1 | -118 | 0 | -7 | 1 | 9
Nc1c(C(=O)c2ccc(Cl)cc2)sc2nc3c(cc12)CCC3 | 7 | -30 | 6 | -14 | 53* | -6
COc1ccc(OCC(=O)N(Cc2sccc2C)C2CCS(=O)(=O)C2)cc1 (centres undefined) | 2 | -1 | -4 | 0 | 2 | -2
O=C1c2ccccc2C(=O)c2c1ccc(O)c2O | 0 | -2 | . | . | . | .
CCc1nc2ccccc2n1CC(=O)OCC(=O)N(CC(C)C)c1c(N)n(Cc2ccccc2)c(=O)[nH]c1=O | 0 | -2 | 5 | . | 0 | .
O=C(NCc1ccc(Cl)cc1)C1CCCN(c2cnccn2)C1 (centres undefined) | 2 | 4 | 6 | 2 | 78* | 0

Bioassay records as filed in PubChem BioAssay.
